How the values were obtained:
[1] = melting temperature; fluorescence melt of hairpins on a sequencing array, two-state fit, raised by 9.35 °C to match UV melts; details: sodium 0.088 M
Procedure, shortened: (§1)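 To match UV melts, fitted temperatures were raised by 9.35 °C. These fits were bootstrapped two-state models that gave melting temperature and folding enthalpy, combined by inverse variance over four replicates. The input was normalised Cy3 fluorescence of library hairpins with annealed Cy3 and quencher oligos on a sequenced MiSeq flow cell, imaged in 50 mM Na-HEPES pH 8.0, 25 mM NaCl in 2.5 °C steps up to 60 °C.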

[2] = folding enthalpy; higher = less favourable; fluorescence melt of hairpins on a sequencing array, two-state fit; details: sodium 0.088 M
Procedure, shortened: as §1

Sequence	Tm [1] [°C]	folding enthalpy [2] [kcal/mol]
GCCAACGGAAACGTTAGC ((.((((....)))).))	40	-23.6
GCCAAGCGAAAGCACGGC (((..((....))..)))	57.4	-30.4
GCCAAGCGAAAGCATAGC ((.(.((....)).).))	30.7	-12.9
GCCAAGCGAAAGCATCGC ((.(.((....)).).))	31.2	-6.8
GCCAAGCGAAAGCCTTGC ((.(.((....)).).))	33.9	-13.6
GCCAAGCGAAAGCGTAGC ((.(.((....)).).))	47.5	-13.3
GCCAAGCGAAAGCGTCGC ((.(.((....)).).))	45.5	-12.9
GCCAAGCGAAAGCTAAGC ((..(((....)))..))	37.6	-14.4
GCCAAGCGAAAGCTACGC ((..(((....)))..))	34.7	-11
GCCAAGCGAAAGCTGCGC ((..(((....)))..))	51.6	-20.8
GCCAAGCGAAAGCTGTGC ((..(((....)))..))	46.4	-17.4
GCCAAGGGAAACCTCGGC (((.(((....))).)))	46	-29.2
GCCAAGGGAAACCTTGAC (.(((((....))))).)	39.6	-20.6
GCCAAGTCGAAAGACGGC (((..(((....))))))	52.7	-25.6
GCCAATCGAAAGATGGC (((.(((....))))))	55.4	-35.5
GCCACACGAAAGTGAGGC (((.(((....))).)))	66.2	-35.8
GCCACAGCGAAAGCTGGC (((..(((....))))))	51.9	-12.5
GCCACAGGAAACCATGGC ((((..(....)..))))	33.3	-22.8
GCCACAGGAAACTGTAGC ((.((((....)))).))	39.4	-24.3
GCCACAGGAAACTGTGAC (.(((((....))))).)	46	-15.9
GCCACCGAAAGGTAGGC ((((((....))).)))	62.7	-32.2
GCCACCGAAAGGTCCGGC ((((((....)))..)))	46.8	-17
GCCACCGGAAACAGCGGC (((.(.(....).).)))	32.5	-16.9

Sequence	Tm [1] [°C]	folding enthalpy [2] [kcal/mol]
GCCACGACGAAAGTCGGC (((..(((....))))))	44.1	-10.2
GCCACGCGAAAGCCCGGC (((..((....))..)))	43.7	-18.5
GCCACGCGAAAGCGACGC ((..(((....)))..))	39.8	-11.8
GCCACGCGAAAGCGCCGC ((..(((....)))..))	29.1	-8.83
GCCACGCGAAAGCGCTGC ((..(((....)))..))	37.4	-11
GCCACGCGAAAGCTTGGC ((((.((....)).))))	66	-35.5
GCCACGGGAAACCGCGGC (((.(((....))).)))	59.1	-44.5
GCCACGTCGAAAGACGGC (((..(((....))))))	49.5	-10.8
GCCACTCGAAAGAGCGGC (((.(((....))).)))	61.3	-46.9
GCCACTCGAAAGAGGGC (((.(((....))))))	54.7	-24.3
GCCACTGGAAACGGTGGC (((((.(....).)))))	58.6	-50.6
GCCAGAGGAAACTCTAGC ((.((((....)))).))	34.1	-17.3
GCCAGCGAAAGCTAGGGC ((((((....)))..)))	52.7	-31.6
GCCAGCGGAAACGTTGGC ((((.((....)).))))	59.4	-38.9
GCCAGCTCGAAAGAGGGC (((..(((....))))))	45	-24.5
GCCAGGCGAAAGCCAAGC ((..(((....)))..))	44.8	-13.3
GCCAGGCGAAAGCCTAGC ((.((((....)))).))	51.4	-15.7
GCCAGGCGAAAGCCTTGC ((.((((....)))).))	56.9	-20
GCCAGGCGAAAGCGAGGC (((..((....))..)))	59.4	-21.1
GCCAGGCGAAAGCGTCGC ((.(.((....)).).))	40.7	-8.31
GCCAGGGCGAAAGCCGGC (((..(((....))))))	63.3	-17.1
GCCAGTGGAAACACTAGC ((.((((....)))).))	39.9	-21.9
GCCATAGAAATATGGC ((((((....))))))	53.5	-36.4

Sequence	Tm [1] [°C]	folding enthalpy [2] [kcal/mol]
GCCATCCGAAAGGAGGC (((.(((....))))))	57.6	-22.8
GCCATCCGAAAGGAGGGC (((.(((....))).)))	67.2	-44
GCCATCGAAAGATATGGC ((((((....)))..)))	46.6	-32
GCCATCGAAAGATGAGGC ((((((....)))..)))	46.3	-18.8
GCCATCGAAAGATTAGGC ((((((....)))..)))	43.4	-30.7
GCCATGAAAATGGC (((((....)))))	60.6	-28.1
GCCATGCGAAAGCAAAGC ((..(((....)))..))	32.2	-11.5
GCCATGCGAAAGCAGAGC ((..(((....)))..))	44.6	-17.9
GCCATGCGAAAGCATAGC ((.((((....)))).))	51.6	-17
GCCATGCGAAAGCCAGGC (((..((....))..)))	55.4	-21
GCCATGCGAAAGCCTGGC ((((.((....)).))))	62.8	-31.2
GCCATGCGAAAGCCTTGC ((.(.((....)).).))	26.6	-10
GCCATGCGAAAGCGTCGC ((.(.((....)).).))	48	-12.7
GCCATGGCGAAAGCCGGC (((..(((....))))))	62	-16.2
GCCATTCGAAAGAAAGGC (((.(((....))).)))	49.3	-37
GCCATTGCGAAAGCAGGC (((..(((....))))))	51.4	-19.1
GCCATTGGAAACAATAGC ((.((((....)))).))	33.1	-13.7
GCCATTGGAAACGATGGC (((((.(....).)))))	54.1	-45.8
GCCCAACCGAAAGGTGGC (((..(((....))))))	51.6	-18.8
GCCCAACGAAAGTTGGC (((.(((....))))))	57.1	-12.8
GCCCAAGGAAACCTGGGC (((((.(....).)))))	54.1	-43.8
GCCCAATCGAAAGATGGC (((..(((....))))))	43.3	-24.9
GCCCACGAAAGTGATGGC ((((((....)))..)))	50.6	-29.4

Sequence	Tm [1] [°C]	folding enthalpy [2] [kcal/mol]
GCCCACGAAAGTGCGGGC ((((((....)))..)))	55	-28.4
GCCCACGAAAGTGTGGC ((((((....))).)))	62.4	-30.2
GCCCACGAAAGTGTGGGC ((((((....)))..)))	68	-31.5
GCCCACGAAAGTGTTGGC ((((((....)))..)))	49	-20.4
GCCCACGGAAACATGGGC (((((.(....).)))))	50.7	-30.8
GCCCACGGAAACGTGAGC ((.((((....)))).))	50.9	-27.2
GCCCAGAAATGGGC (((((....)))))	63.1	-33.9
GCCCAGACGAAAGTCGGC (((..(((....))))))	49.6	-15.7
GCCCAGCGAAAGCAGCGC ((.(.((....)).).))	46.5	-13.9
GCCCAGCGAAAGCGGTGC ((.(.((....)).).))	53.1	-15.8
GCCCAGCGAAAGCTAAGC ((..(((....)))..))	27.7	-9.29
GCCCAGCGAAAGCTAGGC (((.(((....))).)))	54.1	-42.3
GCCCAGCGAAAGCTGTGC ((.((((....)))).))	61	-16
GCCCAGCGAAAGCTTGGC (((.(((....))).)))	54.9	-53
GCCCAGGGAAACCTAGGC (((.(((....))).)))	43.2	-21.5
GCCCAGTCGAAAGACGGC (((..(((....))))))	49.3	-13.4
GCCCATACGAAAGTAGGC (((..(((....))))))	41.5	-20.8
GCCCCAACGAAAGTTGGC (((..(((....))))))	38.7	-5.86
GCCCCAGGAAACCGGGGC (((((.(....).)))))	59.3	-41.2
GCCCCCGAAAGGGAGGC ((((((....))).)))	68.7	-29.7
GCCCCCGAAAGGGATGGC ((((((....)))..)))	52.1	-24.1
GCCCCGCGAAAGCAGTGC ((.(.((....)).).))	34	-11.8

— the array DNA melting data of Ke et al. (doi:10.1101/2024.01.08.574731)
